MC4R antagonist: blocks human MC4R cAMP signaling. P32245. MC4R-expressing cells, MTII-stimulated cAMP, LANCE TR-FRET. inhibition, % at 6.5 µM. actives 0.48% (n = 360,000). AID 540295;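 active = inhibition above its plate's cutoff, the mean of tested wells on that plate plus 3 SD, cut at about 29% in these data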;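 also: 0% = Melanotan II alone and 100% = Melanotan II plus saturating MCL0020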
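System: U2OS cells stably expressing human melanocortin 4 receptor (MC4R). Reagent: Melanotan II challenge after compound preincubation. Doses: 6.5 µM. Times: 30-min compound, 1-h challenge, 1-h detection, room temperature. Measured by: TR-FRET with Eu-cAMP and labeled anti-cAMP, 671 nm. Replicates: singlicate.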
TLR9-MyD88 block: blocks human TLR9 binding to MyD88 | Q9NR96+Q99836 | CHO BLA complementation TLR9-MyD88, CCF4 FRET ratio | inhibition, % at 4.98 µM | actives 0.21% (n = 340,000) | AID 504734;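 active = inhibition above the mean over all tested compounds plus 3 SD, cut at about 21% in these data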;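 also: 0% = DMSO only wells and 100% = clavulanate BLA inhibitor control wells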
TLR4-MyD88 BLA: TLR4-MyD88 interaction inhibition in cells. inhibition, % at 8.4 µM. HeLa CL3-4 TLR4/MyD88 BLA complementation, FRET ratio. actives 0.18% (n = 200,000); in the data active = inhibition above about 25%;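 also: 0% = vehicle and 100% = reference inhibitor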
Target sequence (O00206 whole entry, looked up): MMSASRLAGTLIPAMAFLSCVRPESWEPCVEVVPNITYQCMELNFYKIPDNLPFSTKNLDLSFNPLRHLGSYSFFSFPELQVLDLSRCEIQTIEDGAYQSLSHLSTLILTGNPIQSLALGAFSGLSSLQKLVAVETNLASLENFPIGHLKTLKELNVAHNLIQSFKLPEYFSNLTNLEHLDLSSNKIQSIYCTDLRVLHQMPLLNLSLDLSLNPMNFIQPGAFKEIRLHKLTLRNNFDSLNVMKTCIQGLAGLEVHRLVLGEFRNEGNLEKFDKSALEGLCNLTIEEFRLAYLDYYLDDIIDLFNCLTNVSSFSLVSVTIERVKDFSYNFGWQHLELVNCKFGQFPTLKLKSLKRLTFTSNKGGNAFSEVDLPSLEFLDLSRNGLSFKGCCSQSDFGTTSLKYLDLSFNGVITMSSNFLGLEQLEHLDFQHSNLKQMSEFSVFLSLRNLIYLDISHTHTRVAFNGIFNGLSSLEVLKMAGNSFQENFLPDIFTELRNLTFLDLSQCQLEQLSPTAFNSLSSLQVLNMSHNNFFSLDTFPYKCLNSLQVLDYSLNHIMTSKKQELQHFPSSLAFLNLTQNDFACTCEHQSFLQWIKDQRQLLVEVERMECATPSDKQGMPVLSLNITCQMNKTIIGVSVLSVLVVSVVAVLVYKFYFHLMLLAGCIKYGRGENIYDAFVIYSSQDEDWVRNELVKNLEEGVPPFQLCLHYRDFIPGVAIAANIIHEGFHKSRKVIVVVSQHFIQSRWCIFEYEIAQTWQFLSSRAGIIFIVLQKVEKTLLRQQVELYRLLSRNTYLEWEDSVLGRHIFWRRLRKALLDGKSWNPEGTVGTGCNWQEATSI
Target sequence (Q99836 whole entry, looked up): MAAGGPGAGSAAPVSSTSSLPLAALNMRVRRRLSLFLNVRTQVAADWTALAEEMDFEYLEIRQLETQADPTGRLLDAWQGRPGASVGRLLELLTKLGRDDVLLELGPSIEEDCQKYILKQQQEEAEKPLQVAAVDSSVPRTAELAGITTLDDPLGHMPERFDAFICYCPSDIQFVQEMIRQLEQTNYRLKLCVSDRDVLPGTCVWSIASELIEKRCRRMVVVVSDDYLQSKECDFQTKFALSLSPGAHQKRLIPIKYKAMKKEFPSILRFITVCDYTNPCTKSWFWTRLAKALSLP
NOD2-RIPK2 inh: NOD2-RIPK2 protein interaction inhibition; O43353; CHO BLA complementation NOD2-RIPK2, CCF4 ratio; inhibition, % at 4.98 µM; actives 0.38% (n = 360,000); in the data active = inhibition above about 21%;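 also: 0% = vehicle only and 100% = reference blocker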
MIN6 prolif: inducers of beta-cell replication in MIN6 cells | MIN6 cells proliferation, ATPlite luminescence, 48 h; cells starved in 0.2% serum; 100% = growth in 10% serum | proliferation, % at 10 µM | actives 0.29% (n = 330,000) | AID 2380;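 active = compounds whose signal lies at least 3.5 SD above the mean of all wells on their plate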;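 also: 0% = DMSO-treated cells in low-serum medium and 100% = 10% serum control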
MC4R barr agon: human MC4R agonism via beta-arrestin; actives 0.98% (n = 360,000); P32245; activation, % at 8.9 µM; U2OS MC4R beta-arrestin complementation, luminescence; percent of melanotan II response, DMSO zero;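 active = activation above a per-plate cutoff, the mean activation of sample wells on that plate plus 3 SD, cut at about 8% in these data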
* = called active by the depositor; nt = no result shown. Sampled rows, rich in hits. Any-hit rate of the full collection: about 2.1%.

SMILES | MC4R antagonist | TLR9-MyD88 block | TLR4-MyD88 BLA | NOD2-RIPK2 inh | MIN6 prolif | MC4R barr agon
CCOC(=O)CSc1nnc(CNC(=O)c2ccc([N+](=O)[O-])cc2)n1C | -3 | -3 | -1 | 2 | -1 | 0
Oc1ccccc1CNc1ccc(Br)cn1 | -4 | 4 | 12 | 6 | 1 | 49*
Cc1cccc(CN2C(=O)N/C(=C/c3ccc(C)s3)C2=O)c1 | -15 | 7 | 3 | 9 | -2 | 9.2*
COc1ccc(N=Cc2c(O)c3ccccc3n2C(C)=O)cc1 | 14 | 2 | nt | -5 | -2 | -1
COc1cc(/C=C/C(=O)OCC(=O)NCCc2ccccc2)cc(OC)c1OC | 10 | -7 | -4 | -7 | 5 | 0
COc1ccc(NC(=O)CSc2nc3n[nH]c(C)c3c(=N)n2-c2ccc(Cl)c(C)c2)cc1OC | 17 | 6 | nt | 2 | -3 | 25*
O=C(CSc1ccccc1)N1CCN(c2ccc(F)cc2)CC1 | 8 | -9 | nt | 5 | 2 | 1
Cc1c(OCc2ccc([N+](=O)[O-])cc2)ccc2c3c(c(=O)oc12)CCC3 | 4 | -6 | -6 | 7 | 0.0* | 0
CC(C)(C)OC(=O)N1CCC(NC(=O)c2[nH]cnc2C(=O)Nc2ccccc2F)CC1 | 8 | 12 | nt | 8 | nt | 8.3*
COc1ccc(C(=O)N/C(=C/c2cccnc2)C(=O)NCc2ccco2)cc1OC | 8 | 13 | nt | -5 | -2 | 1
COc1ccc(N(C(=O)CCl)C(C(=O)NCCc2ccccc2)c2cccs2)cc1 (centres undefined) | 28 | 3 | 10 | 6 | nt | 12*
CC1=C(C(=O)Nc2ccccc2)C(c2ccc(C)cc2)N=C(Nc2nc3ccccc3o2)N1 (centres undefined) | -5 | -13 | 3 | -9 | -6 | 9.9*
COCC(C)n1c(C)cc(C(=O)COC(=O)C2=NN(c3ccccc3)C(=O)CC2)c1C (centres undefined) | -3 | -3 | 14 | -2 | 1 | -2
CC(C)Nc1ccc(Nc2ccnc3cc4ccccc4cc23)cc1 | -12 | -3 | nt | 7 | -6 | 8.5*
O=C(CSc1nc2ccccc2n1S(=O)(=O)c1cccc([N+](=O)[O-])c1)NCCc1ccccc1 | 3 | 1 | 2 | 3 | 0 | 9.4*
CC1=C/C(=N\OS(=O)(=O)c2ccccc2)C(C(C)C)=CC1=O | 45* | -6 | 9 | 16 | nt | 31*
CC(C)C[C@H](NC(=O)c1nc[nH]c1C(=O)NCC(=O)OC(C)(C)C)C(=O)OCc1ccccc1 | 19 | -8 | nt | -7 | -8 | 9.4*
Cc1ccc(C)c(C(C)NC(=S)NCc2ccc(F)cc2)c1 (centres undefined) | -4 | -3 | nt | 3 | -8 | 8.2*
CCCn1c(SCC(=O)N(C)C2CCCCC2)n[nH]c1=O | 5 | 1 | nt | -4 | nt | -2
Cc1cc(-c2cc(C(=O)Nc3ccccc3)on2)nc(NC2CCCC2)n1 | nt | nt | nt | nt | -3 | nt
COc1ccc(Cl)cc1Cn1c(C)c(C(=O)NCc2cccc(Cl)c2)sc1=O | 25 | nt | nt | 6 | nt | 2
O=C(COC(=O)CCc1c[nH]c2ccccc12)Nc1ccc([N+](=O)[O-])cc1 | 27 | -8 | -7 | 2 | -1 | 8.6*
CCOC(=O)c1c(-n2cnnn2)sc2c1CCCC2 | -1 | 1 | nt | -4 | 2 | -2
CC1(C)CC(=O)C2=C(C1)NC(Nc1nc3ccccc3o1)=NC2c1ccccn1 (centres undefined) | -4 | 1 | -7 | -12 | -5 | 2
COC(=O)Cc1ccc(OC(=O)CCS(=O)(=O)c2ccc(C)cc2)cc1 | 7 | -1 | nt | 3 | 3 | -1
SMILES | MC4R antagonist | TLR9-MyD88 block | TLR4-MyD88 BLA | NOD2-RIPK2 inh | MIN6 prolif | MC4R barr agon
O=[N+]([O-])c1ccc(N2CCN(S(=O)(=O)c3ccccc3[N+](=O)[O-])CC2)cc1N1CCc2ccccc2C1 | 4 | -1 | 15 | -11 | 6.0* | 0
Brc1ccc(/C=N/Nc2ccc3ccccc3n2)cc1 | -13 | 1 | 0 | -18 | -4 | 11*
O=C(Nc1ccc2c(c1)OCCO2)C1c2ccccc2OCC(=O)N1CC(F)(F)F (centres undefined) | nt | nt | nt | -13 | nt | nt
O=C(CN1CCN(S(=O)(=O)c2ccc(Br)cc2)CC1)N/N=C/c1ccc(Br)s1 | -5 | 4 | 4 | 0 | -4 | 9.0*
CCN(CC)c1ccc(/C=N/NC(=O)c2cccc(S(=O)(=O)Nc3ccccc3OC)c2)c(O)c1 | 4 | 21* | 7 | 21* | 0 | -3
O=C1N=c2ccccc2=C1c1sc(Nc2cccc(O)c2)nc1O | 19 | -15 | nt | -1 | -4 | 1
COC(=O)C1=C(C)N(Cc2ccccc2)C(=NCc2cccc(Cl)c2)N[C@H]1c1cccc(F)c1 | 9 | -3 | nt | -3 | -6 | 13*
O=C1c2cccc3c(N4CCCCC4)ccc(c23)C(=O)N1c1ccc(Cl)cn1 | nt | nt | 28* | nt | nt | nt
COC(=O)c1sccc1NC(=S)Nc1cccc(F)c1 | 12 | 12 | nt | -5 | -2 | 0
O=[N+]([O-])c1ccc(/C=C/C2=NN(c3ccccc3)C(c3ccco3)C2)o1 (centres undefined) | 0 | 0 | 4 | 1 | nt | -3
O=C(Nc1cc(C(F)(F)F)cc(C(F)(F)F)c1)c1ccc(Cn2cc(C(F)(F)F)ccc2=O)cc1 | 3 | 4 | -10 | 6 | -3 | 8.4*
Cc1ccc(S(=O)(=O)Nc2ccc3ccccc3c2)cc1 | 2 | -3 | nt | -1 | nt | 9.4*
CCOC(=O)CNC(=O)COc1coc(CN2CCN(Cc3ccccc3)CC2)cc1=O | 8 | -24 | nt | -2 | 0 | 1
CCOC(=O)C1=CCN(S(=O)(=O)c2ccccc2C)C1c1ccc(F)cc1 (centres undefined) | nt | nt | nt | 4 | nt | nt
O=C(Nc1ccc(Cl)cc1)Nc1nnc(CSCc2ccc(Cl)cc2)s1 | -3 | 6 | -1 | -4 | -6 | 1
CC(C)c1ccccc1NCC(=O)N1CCN(Cc2ccccc2)CC1 | 13 | 0 | nt | -4 | 1 | 1
CCc1nc2c(OCCC3CCCCC3)cccn2c1N(C)C(=O)c1ccccc1F | 7 | nt | nt | 4 | nt | -1
NC(=O)NC(=O)CN1c2cccc3cccc(c23)S1(=O)=O | 11 | 8 | nt | -3 | -2 | -3
Cc1[nH]c2ccccc2c1/C=N/NC(=O)c1cccc(Br)c1 | -3 | -5 | nt | -8 | -2 | -1
CC1CCc2c(sc3nc(C(C)(C)C)nc(N4CCN(C(=O)CCl)CC4)c23)C1 (centres undefined) | 23 | -11 | nt | 13 | -6 | 19*
COc1ccc(-c2cc3ccccc3oc2=O)cc1NC(=S)NC(=O)c1ccc2c(c1)OCCO2 | -8 | -5 | -5 | 0 | -3 | 9.4*

Compound activity as filed in PubChem.
